Columns and labels:
Type in all cases: ADME
[1] = Acid base constant value for N3 atom; settings: read-out: pKa3
Method in brief: (§1)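 Potentiometric titration: the polyamine hydrochloride salt was first converted to the free amine by adding base, then titrated in 0.1 N KCl. Each nitrogen's pKa was estimated by a nonlinear least-squares computer fit of the titration curve. Fractions of the protonated species were then simulated from the measured pKa values.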

[2] = Acid base constant value for N2 atom; settings: read-out: pKa2; method in brief: as §1
[3] = Acid base constant value for N1 atom; settings: read-out: pKa1; method in brief: as §1
[4] = Acid base constant value for N4 atom; settings: read-out: pKa4; method in brief: as §1

Row | pKa [1] | pKa [2] | pKa [3] | pKa [4] | SMILES
1 | 9.02 | 10.7 | 11.4 | 7.6 | C(CCNC1CCNCC1)CNC1CCNCC1
2 | 9.57 | 10.4 | 11.2 | 8.72 | NCCCCNCCCCNCCCCN
3 | 8.88 | 10.7 | 11.2 | 7.14 | C(CNC1CCNCC1)CNC1CCNCC1
4 | < 2 | 9.14 | 9.55 | < 2 | c1cc(NCCCNc2ccncc2)ccn1
5 | 8.51 | 9.91 | 10.8 | 7.68 | CCNCCCNCCCNCCCNCC [BIS(ETHYL)NORSPERMINE]
6 | 9.42 | 10.8 | 11.2 | 8.25 | CCNCCCNCCCCNCCCNCC [BIS(ETHYL)SPERMINE]
7 | 10 | 10.8 | 10.9 | 9.1 | C(CCNCCC1CCNCC1)CNCCC1CCNCC1
8 | 9.73 | 10.8 | 11.1 | 8.91 | CCNCCCCNCCCCNCCCCNCC [DIETHYLHOMOSPERMINE]
9 | 8.35 | 9.8 | 10.6 | 7.51 | NCCCNCCCNCCCN [THERMINE]

Reference: ChEMBL document CHEMBL1129465, “Polyamine analogue regulation of NMDA MK-801 binding: a structure-activity study” (J Med Chem, 1996)
